Here are results for one compound from ChEMBL document CHEMBL1145212, “Fluorinated diaryl sulfides as serotonin transporter ligands: synthesis, structure-activity relationship study, and in vivo evaluation of fluorine-18-labeled compounds as PET imaging agents” (J Med Chem, 2005).

What all share (conditions): tested as the 18F-labelled form
Experiment [1] deals with Sodium-dependent serotonin transporter (Rattus norvegicus) (UniProt P31652). Description: Specific binding of [18F]AFA in rat striatum after GBR-12935 treatment; n=3. Type of experiment: functional, tissue-based. In a few lines:
(§1)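 Rats, three per group, were pretreated iv with blocker at 2 mg/kg in saline, or with saline as control, 10–15 min before tail-vein F-18 radioligand (about 20 µCi). Killed at 60 min and regional %ID/g determined. Specific binding = (region activity − cerebellum activity)/cerebellum activity; mean ± SD.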

For experiment [2] the target is unchanged. In words: Specific binding of [18F]AFA in rat thalamus after GBR-12935 treatment; n=3. Type of experiment: functional, tissue-based. An outline of the steps: as §1
Experiment [3] shares this target. In words: Specific binding of [18F]-AFA in rat striatum after citalopram treatment; n=3. It counts as functional, tissue-based. An outline of the steps: as §1
Experiment [4] has the same target. Description: Specific binding of [18F]-AFA in rat striatum after nisoxetine treatment; n=3. Type of experiment: functional, tissue-based. An outline of the steps: as §1
For experiment [5] the target is unchanged. Description: Specific binding of [18F]AFA in rat thalamus after citalopram treatment; n=3. Type of experiment: functional, tissue-based. An outline of the steps:
as §1

The target is the same in experiment [6]. In words: Specific binding of [18F]AFA in rat thalamus after nisoxetine treatment; n=3. Type of experiment: functional, tissue-based. An outline of the steps: as §1
Experiment [7] shares this target. In words: Specific binding of [18F]AFA in rat hippocampus after GBR-12935 treatment; n=3. Type of experiment: functional, tissue-based. In a few lines: as §1
For experiment [8] the target is unchanged. Description: Specific binding of [18F]AFA in rat hypothalamus after GBR-12935 treatment; n=3. Type of experiment: functional, tissue-based. In a few lines:
as §1

Experiment [9] shares this target. In words: Specific binding of [18F]AFA in rat hippocampus after citalopram treatment; n=3. Type of experiment: functional, tissue-based. In a few lines:
as §1

For experiment [10] the target is unchanged. In words: Specific binding of [18F]AFA in rat hippocampus after nisoxetine treatment; n=3. It counts as functional, tissue-based. An outline of the steps:
as §1

The target is the same in experiment [11]. In words: Specific binding of [18F]AFA in rat frontal cortex after GBR-12935 treatment; n=3. Type of experiment: functional, tissue-based. In a few lines:
as §1

The target is the same in experiment [12]. Description: Specific binding of [18F]AFA in rat hypothalamus after citalopram treatment; n=3. It counts as functional, tissue-based. In a few lines: as §1
The target is the same in experiment [13]. Description: Specific binding of [18F]AFA in rat hypothalamus after nisoxetine treatment; n=3. It counts as functional, tissue-based. In a few lines:
as §1

Experiment [14] shares this target. In words: Specific binding of [18F]AFA in rat frontal cortex after citalopram treatment; n=3. Type of experiment: functional, tissue-based. In a few lines: as §1
For experiment [15] the target is unchanged. Description: Specific binding of [18F]AFA in rat frontal cortex after nisoxetine treatment; n=3. It counts as functional, tissue-based. An outline of the steps: as §1
Experiment [16] shares this target. In words: Specific binding in rat hypothalamus at 10 min postinjection in vivo. It counts as functional, organism-based. An outline of the steps: (§2)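 Male Sprague-Dawley rats, n=3 per time point, received about 20 µCi of F-18 radioligand in saline iv by tail vein and were killed at 10–120 min. %ID/g was measured with decay and tail-residual correction. Hypothalamic specific binding = (%ID/g hypothalamus − %ID/g cerebellum)/%ID/g cerebellum; mean ± SD.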

For experiment [17] the target is unchanged. Description: Specific binding in rat hypothalamus at 30 min postinjection in vivo. Type of experiment: functional, organism-based. In a few lines: as §2
For experiment [18] the target is unchanged. In words: Specific binding in rat hypothalamus at 60 min postinjection in vivo. It counts as functional, organism-based. An outline of the steps:
as §2

The target is the same in experiment [19]. Description: Specific binding in rat hypothalamus at 90 min postinjection in vivo. Type of experiment: functional, organism-based. In a few lines:
as §2

Experiment [20] shares this target. Description: Specific binding in rat hypothalamus at 120 min postinjection in vivo. Type of experiment: functional, organism-based. In a few lines: as §2
Experiment [21] is filed under the species Rattus norvegicus. Description: Regional uptake of [18F]AFA in blood of rat pretreated with compound 7d; n=3. Type of experiment: functional, organism-based.
Experiment [22] is filed under the species Rattus norvegicus. In words: Regional uptake of [18F]AFA in striatum of rat pretreated with compound 7d; n=3. Type of experiment: functional, organism-based.
The species named for experiment [23] is Rattus norvegicus. Description: Regional uptake of [18F]AFA in cerebellum of rat pretreated with compound 7d; n=3. It counts as functional, organism-based.
The species named for experiment [24] is Rattus norvegicus. In words: Regional uptake of [18F]-AFA in blood of rat pretreated with compound GBR-12935; n=3. Type of experiment: functional, organism-based. An outline of the steps:
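Male Sprague-Dawley rats, three per group, received blocker (2 mg/kg iv in saline) or saline only (controls) 10–15 min before about 20 µCi of tail-vein F-18 radioligand. Killed 60 min after tracer. Blood and brain regions weighed and gamma-counted. %ID/g was decay- and tail-corrected; mean ± SD.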

Sequence of Sodium-dependent serotonin transporter (Rattus norvegicus) (P31652 whole entry): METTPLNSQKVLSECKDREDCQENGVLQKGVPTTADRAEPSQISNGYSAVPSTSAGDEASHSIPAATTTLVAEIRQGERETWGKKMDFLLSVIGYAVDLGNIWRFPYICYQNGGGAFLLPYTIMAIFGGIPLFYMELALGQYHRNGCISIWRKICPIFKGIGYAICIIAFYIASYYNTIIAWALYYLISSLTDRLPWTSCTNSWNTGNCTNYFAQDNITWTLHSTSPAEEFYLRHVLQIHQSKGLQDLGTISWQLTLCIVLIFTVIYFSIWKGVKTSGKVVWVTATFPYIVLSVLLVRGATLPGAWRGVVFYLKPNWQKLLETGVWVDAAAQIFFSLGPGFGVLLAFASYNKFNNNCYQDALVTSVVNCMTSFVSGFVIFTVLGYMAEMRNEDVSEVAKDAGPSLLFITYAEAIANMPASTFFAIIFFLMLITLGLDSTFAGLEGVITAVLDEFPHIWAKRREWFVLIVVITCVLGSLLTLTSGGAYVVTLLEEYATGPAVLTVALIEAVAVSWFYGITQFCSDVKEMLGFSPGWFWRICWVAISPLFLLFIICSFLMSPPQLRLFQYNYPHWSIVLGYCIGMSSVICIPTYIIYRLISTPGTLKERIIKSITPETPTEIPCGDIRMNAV

Consider `CN(C)Cc1ccccc1Sc1ccc(CF)cc1N`, for which the Specific binding in [1] worked out at 4.37 %ID/g; in experiment [2], 4.38 %ID/g; in experiment [3], 0.52 %ID/g; in [4], 3.59 %ID/g; in experiment [5] it was 1.05 %ID/g; in experiment [6], 4.71 %ID/g. Further, the Specific binding came out at 3.51 %ID/g in experiment [7]; 5.3 %ID/g in [8]; 0.67 %ID/g in experiment [9]; 2.72 %ID/g in [10]; 3.83 %ID/g in experiment [11]; 1.37 %ID/g in [12]. Moreover, the Specific binding in experiment [13] worked out at 5.24 %ID/g; in experiment [14], 0.36 %ID/g; in experiment [15] it was 4.02 %ID/g; in [16], 0.98 %ID/g; in [17], 2.27 %ID/g; in [18], 4.56 %ID/g. The Specific binding (dimensionless ratio) was 5.81 in experiment [19] and 8.37 in [20]. Further, the Uptake stood at 0.11 %ID/g in [21], 0.14 %ID/g in [22], 0.09 %ID/g in experiment [23] and 0.11 %ID/g in experiment [24].
